# Screening data as filed in PubChem.
# Most compounds without a hit are left out; they make up all but 3.3% or so of the library.
# sPLA2-III inh = Inhibits HGIII-sPLA2 liposome hydrolysis, primary screen | Q9NZ20 | inhibition, % at 12.2 µM | 370,000 tested, 0.56% active | QFRET BODIPY PC-A2 liposome hydrolysis, fluorescence | AID 743126;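 active means inhibition above mean plus 3 SD of compounds lying within the high and low control bounds, cut at about 19% in these data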;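 further: 0% = median of test compound wells and 100% = no enzyme DMSO wells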
# Target sequence (Q9NZ20 whole entry, looked up): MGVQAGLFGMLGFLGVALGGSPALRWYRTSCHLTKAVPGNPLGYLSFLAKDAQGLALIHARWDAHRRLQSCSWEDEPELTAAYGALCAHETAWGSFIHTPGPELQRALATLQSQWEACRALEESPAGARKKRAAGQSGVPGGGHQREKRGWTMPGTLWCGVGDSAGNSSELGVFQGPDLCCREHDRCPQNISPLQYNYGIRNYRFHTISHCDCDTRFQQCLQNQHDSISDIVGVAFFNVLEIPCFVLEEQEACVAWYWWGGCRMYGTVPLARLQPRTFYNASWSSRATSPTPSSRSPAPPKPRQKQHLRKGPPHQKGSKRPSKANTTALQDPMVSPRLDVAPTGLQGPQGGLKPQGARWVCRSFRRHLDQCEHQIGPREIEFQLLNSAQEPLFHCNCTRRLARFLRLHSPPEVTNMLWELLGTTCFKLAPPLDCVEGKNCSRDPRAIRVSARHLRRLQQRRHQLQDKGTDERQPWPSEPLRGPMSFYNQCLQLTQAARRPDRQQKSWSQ
# NRP1-CendR mod = NRP-1/CendR interaction modulation; O14786; FAM-RPARPAR peptide binding to NRP-1, fluorescence polarization; inhibition, % at 25 µM; 360,000 tested, 0.85% active; AID 602438;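 active means inhibition or corrected inhibition above about 18%, plus a signal ratio from 0.5 to 1.5, limit read from the data, passing the limit was not always enough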
# HTR2A ag = mouse HTR2A agonism via beta-arrestin recruitment; P35363; CHO-K1 mHTR2A beta-arrestin complementation, luminescence; percent of 30 µM serotonin response; activation, % at 7.6 µM; 360,000 tested, 0.66% active;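 active means activation above a run cutoff, the mean activation of all tested compounds plus 3 SD, cut at about 14% in these data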;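 further: 0% = plate median of compound wells and 100% = 30 µM serotonin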
# Lipid droplet = hepatic lipid droplet formation modulation; AML12 mouse hepatocytes, oleate lipid droplets, BODIPY imaging; inhibition, % at 6.5 µM; 240,000 tested, 0.4% active;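 active means lipid droplet intensity inhibited by at least 50%, with more than 500 cells counted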
#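 Material: mouse AML12 hepatocyte cell line, fixed after treatment; Timing: compound with oleate, overnight; Technique: high-content imaging of BODIPY-stained droplets and DAPI nuclei; Probe or stimulus: oleate, 100 µM final; Dosing: compound at 6.5 µM only.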
# PfM18AAP inh = PfM18AAP enzyme inhibition; recombinant PfM18AAP, H-Glu-NHMec fluorogenic cleavage; inhibition, % at 7.35 µM; AID 1822; 290,000 tested, 1.2% active;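 active means inhibition above the campaign mean inhibition over all tested compounds plus 3 SD, cut at about 28% in these data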;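 further: 0% = plate median of test compound wells and 100% = 2 mM ZnCl2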
# Arr AP2 block = human beta-arrestin and AP2 interaction inhibition | FITC-arrestin peptide / GST-AP2 beads, flow cytometry; AP2 beta2 appendage carries R879A mutation | inhibition, % at 10 µM | 340,000 tested, 0.31% active | AID 504490;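 active means inhibition above a set limit, near 3 SD of compounds lacking own fluorescence, cut at about 54% in these data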;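 further: plate controls were DMSO wells for no effect and 5 µM unlabelled arrestin peptide for full effect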
#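 Assay system: GST-AP2 R879A bound to glutathione beads, E. coli-expressed; Medium: PBS with 0.05% Tween 20 and 0.1% BSA; Also added: fluorescein-tagged arrestin peptide at 50 nM final; Timing: 12 min plus 1 h, RT; Measured by: flow cytometry, FL1 (488/535 nm); Evaluation: percent drop in bead-associated FITC signal.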
# sPLA2 confirm = human GIII-sPLA2 inhibition, confirmation; shares compounds with sPLA2-III inh; recombinant hGIII-sPLA2, BODIPY PC-A2 QFRET fluorescence; AID 743280; inhibition, % at 12.2 µM; 2,000 tested, 34% active;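 active means mean inhibition across triplicates above the hit cutoff set in the earlier primary screen, cut at about 19% in these data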;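 further: 0% = enzyme with DMSO and 100% = DMSO wells lacking enzyme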
# 535nm interf = optically interferes with 535nm fluorescence in sPLA2 counter-screen; shares compounds with sPLA2-III inh; BODIPY FL product fluorescence interference, QFRET; inhibition, % at 12.2 µM; 2,000 tested, 8.5% active; AID 743282;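 active means average inhibition above the solvent-only control mean plus 3 SD, cut at about 6% in these data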;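 further: 0% = DMSO with substrate plus product and 100% = DMSO with substrate alone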
# BODIPY interf DR = 535nm optical interference dose response, HGIII-sPLA2 counter-screen | shares compounds with sPLA2-III inh | BODIPY FL product fluorescence interference, cell-free | IC50, µM | 240 tested, under 10 active | AID 743455;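 active means IC50 at or below 10 µM; inactive means IC50 above 10 µM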
# Numbers without * were called inactive; . = no result shown.
SMILES,sPLA2-III inh,NRP1-CendR mod,HTR2A ag,Lipid droplet,PfM18AAP inh,Arr AP2 block,sPLA2 confirm,535nm interf,others
COc1cccc(OC)c1C(=O)Nc1ccccc1N1CCCC1,5,2,3,0,6,7,.,.,
COc1ccccc1NC(=O)N(C)C[C@H]1OCc2cnnn2CCCC(=O)N([C@H](C)CO)C[C@@H]1C,-5,-12,0,.,.,.,.,.,
CCOc1ccc(CCNC(=O)c2cc3sccc3n2Cc2ccccc2)cc1OCC,-7,.,.,.,.,.,.,.,
CCOC1=CC2=C(C(=O)C(Cl)=CC2=O)[C@@H]2CN(S(=O)(=O)c3ccc(C)cc3)[C@@H](c3ccccc3)[C@H]12,31*,-31,-1,.,.,.,69*,11*,
COc1ccccc1/C=C/C=N/NC(=O)c1ccccn1,20*,-1,0,6,5,-19,6,-8,
Oc1ccccc1/C=N/Nc1nccnc1Cl,24*,-4,-4,-86,23,-1,2,8.6*,
CSc1ccc(CNc2ccc(C)cc2)cc1,22*,14,7,.,5,3,16,4,
CCOC(=O)NN1C(=O)c2ccccc2NC1c1ccc(OC)cc1 (configuration not stated),21*,-6,1,5,0,29,4,-6,
O=C(OCc1cn(Cc2ccc(F)c(F)c2)nn1)N1CCOCC1,19*,.,.,.,.,.,-3,-2,
Cc1ccn(C(=O)c2ccc(NC(=O)CC(C)C)cc2)n1,19*,4,1,-1,-4,32,3,-1,
O=C(NCc1n[nH]c(=S)n1-c1cccc(Cl)c1)c1cccs1,7,2,4,-1,24,15,.,.,
O=C(NN1CCOCC1)c1cccc2ccccc12,21*,-10,0,5,-11,-4,5,-7,
COc1ccc(C=C(NC(=O)c2ccccc2)C(=O)O)cc1OC,6,20,-1,.,.,3,.,.,
CCC(Oc1ccccc1)C(=O)NCCOC (configuration not stated),21*,-17,0,-11,-12,-2,0,-7,
COc1cc(CN(C(=S)NCC(=O)NC2CCCC2)C2CCCC2)cc(OC)c1OC,23*,4,1,16,-8,-14,3,-15,
O=C(NNc1nc(-c2ccccc2)cs1)c1ccco1,27*,-3,0,-4,25,-5,29*,4,BODIPY interf DR=>122
O=C1CCC[C@@H]2Cc3nc4ccc(O)cc4cc3[C@@H]3CCN1[C@H]23,4,-2,-2,.,.,-2,.,.,
CC1(C(=O)NS(=O)(=O)c2ccc(Cl)s2)CCN1C(=O)Cc1ccccc1Cl (configuration not stated),-11,3,6,.,.,.,.,.,
Cc1ccccc1NC(=O)COC(=O)CCc1ccccc1,-4,-10,0,14,-5,4,.,.,
O=C(NNC(=S)Nc1ccc(Br)cc1)c1cccnc1,19*,8,-8,13,23,7,31*,-1,BODIPY interf DR=>122
COc1ccc(CCNC(=O)C2CC(=O)N(c3ccc(C)cc3)C2)cc1 (configuration not stated),4,3,2,-3,-9,16,.,.,
Cc1cc(NS(=O)(=O)c2ccc(NC(=O)CSc3nnc(-c4ccncc4)n3-c3ccccc3)cc2)nc(C)n1,0,.,.,.,.,.,.,.,
C/C(=N\NC(=O)c1ccccc1F)c1ccc2c(c1)Nc1ccccc1S2,20*,-14,-1,-3,10,0,45*,10*,
Cc1ccc(C)c(Oc2ccc(S(=O)(=O)N3CCN(C)CC3)cn2)c1,-2,12,2,.,.,-8,.,.,
Cc1cc(N2CCCC2=O)ccc1S(=O)(=O)N1CCOCC1,5,5,1,-9,2,3,.,.,
SMILES,sPLA2-III inh,NRP1-CendR mod,HTR2A ag,Lipid droplet,PfM18AAP inh,Arr AP2 block,sPLA2 confirm,535nm interf,others
O=C(O)Cn1c(SCCOc2ccccc2)nc2ccccc21,0,-16,-10,9,3,8,.,.,
O=C(NC(=S)NNC(=O)c1ccccc1O)c1cccc([N+](=O)[O-])c1,41*,-4,-4,5,18,0,27*,5,
COc1ccc(C(=O)NC(=S)NNC(=O)c2ccccc2C)cc1,25*,2,-10,.,.,2,29*,-1,
O=C(Nc1ccc2c(c1)OCCO2)C(C1CC1)N1CCN(c2ccc(C(F)(F)F)cn2)CC1 (configuration not stated),-3,7,1,.,.,.,.,.,
Cc1ccc(/C(N)=N/OC(=O)CCc2ccccc2)cc1,20*,4,-4,.,-5,-7,-4,-6,
Cn1c(CCCNC(=O)c2ccco2)nc2ccccc21,4,-22,-3,.,.,14,.,.,
COc1cccc(Cn2cc(COC(=O)N(C)Cc3ccccc3)nn2)c1,2,.,.,.,.,.,.,.,
CC(C)CNC(=O)c1oc2ccccc2c1COc1ccccc1,1,9,-3,44,-2,-6,.,.,
O=C(Nc1cnccn1)Nc1ccccc1Cl,1,10,5,9,-1,2,.,.,
O=C(NCc1cccs1)c1cnn2cccnc12,24*,0,-6,-4,5,1,-5,-5,
O=C(COC(=O)c1ccc(S(=O)(=O)N2CCOCC2)cc1)Nc1ccccc1OC(F)F,1,0,4,.,.,12,.,.,
CC1=C(C(=O)Nc2ccccc2C)C(c2ccc(C)o2)NC(=S)N1 (configuration not stated),20*,-7,0,-12,16,-2,22*,-4,
N=C(N)SCc1ccccc1Cl,34*,5,-5,0,4,-9,11,-6,
NC(=O)C1(Nc2ccc(-c3ccc(Br)cc3)cc2)CCCC1,20*,-4,-1,.,.,5,12,3,
FC(F)(F)c1ccccc1CN1CCCc2nc(-c3ccccc3)ccc21,27*,.,.,.,.,.,6,-1,
COc1cccc(/C=N/NC(=O)C(=O)N/N=C/c2cccc(OC)c2O)c1O,5,-6,0,-6,-12,4,.,.,
Cc1cc(C)c(C)c(N=Nc2nc3ccccc3n2C)c1C,21*,15,4,15,5,11,39*,-3,BODIPY interf DR=>122
Nc1ccc(N2CCN(c3cccc(Cl)c3)CC2)cc1,23*,-9,11,16,1,7,10,5,
O=C(NNc1nc(-c2ccc(Cl)cc2)cs1)c1ccco1,45*,-2,0,-6,16,28,38*,11*,
O=C(Cc1ccc(Nc2nc(=S)[nH]c3ccccc23)cc1)NC1CCCCC1,21*,.,.,-5,-8,.,14,-1,
